The text below walks through data of ChEMBL document CHEMBL3108740, “Design, synthesis, and biological evaluation of 1-phenylpyrazolo[3,4-e]pyrrolo[3,4-g]indolizine-4,6(1H,5H)-diones as new glycogen synthase kinase-3β inhibitors” (J Med Chem, 2013).

Converted amounts (≈) assume the structure as drawn. The source made the active and inactive calls. The calls are words filed in the database; no cut-off is given here. Some results are limits rather than exact numbers.

Data set [1] addresses Receptor-type tyrosine-protein kinase FLT3 (Homo sapiens) (UniProt P36888). The data set can be described thus: Inhibition of human FLT3 at 1 uM. The method, boiled down: (§1)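 Selectivity panel of 17 human protein kinases, each tested at a single 1 µM concentration. Read-out was percent inhibition of kinase activity. Values are the average of two independent measurements.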

For data set [2], the target named is Calcium/calmodulin-dependent protein kinase type II subunit alpha (Homo sapiens) (UniProt Q9UQM7). Briefly: Inhibition of human recombinant CaMK2alpha using ATP/Ulight-CGSGSGRPRTSSFAEG as substrate at 1 uM after 30 mins by LANCE assay. The method, boiled down: as §1
(In TR-FRET formats the signal depends on donor and acceptor labels being close together.)

In data set [3] the target is Glycogen synthase kinase-3 alpha (Homo sapiens) (UniProt P49840). Briefly: Inhibition of human recombinant GSK-3alpha using ATP/Ulight-CFFKNIVTPRTPPPSQGK-amide as substrate at 1 uM after 60 mins by LANCE assay. Put shortly:
as §1

The nature of data set [4]: Aqueous solubility of the compound at pH 7.4. It counts as physicochemical.
The species entered for data set [5] is Homo sapiens. The data set can be described thus: Selectivity ratio of IC50 for human recombinant CDK2 to IC50 for GSK-3beta (unknown origin).
Data set [6] is filed under the species Homo sapiens. The data set can be described thus: Inhibition of human recombinant PKA alpha expressed in Escherichia coli using ATP/Ulight-RRRSLLE as substrate at 1 uM after 10 mins by LANCE assay. Put shortly: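 Single-concentration (1 µM) percent inhibition within a 17-member human kinase panel. Values are the average of two independent measurements.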

Data set [7] addresses T1, Glycogen synthase kinase-3 beta (Homo sapiens, UniProt P49841). Briefly: Inhibition of GSK3beta in human NCI/ADR-RES cells up to 5 uM. It counts as cell-based. The method, boiled down: (§2)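 Ovarian carcinoma OVCAR-8 cells and their cognate P-glycoprotein-overexpressing line NCI/ADR-RES. Compound tested at concentrations up to 5 µM.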
Target sequence in this assay (P49841 whole entry, looked up): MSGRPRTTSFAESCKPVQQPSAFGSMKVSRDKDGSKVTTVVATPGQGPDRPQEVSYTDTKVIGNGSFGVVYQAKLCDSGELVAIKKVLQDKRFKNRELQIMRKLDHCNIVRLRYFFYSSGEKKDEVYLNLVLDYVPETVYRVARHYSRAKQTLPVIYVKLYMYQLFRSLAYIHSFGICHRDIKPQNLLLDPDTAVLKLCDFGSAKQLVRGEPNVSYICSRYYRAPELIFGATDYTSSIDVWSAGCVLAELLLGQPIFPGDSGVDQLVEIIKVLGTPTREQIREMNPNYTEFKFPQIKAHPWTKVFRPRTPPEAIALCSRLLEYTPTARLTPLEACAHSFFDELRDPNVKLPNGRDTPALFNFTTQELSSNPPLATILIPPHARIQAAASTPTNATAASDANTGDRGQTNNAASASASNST
For data set [8], the target named is Rho-associated protein kinase 1 (Homo sapiens) (UniProt Q13464). Briefly: Inhibition of human recombinant ROCK1 using ATP/Ulight-RRRSLLE as substrate at 1 uM after 30 mins by LANCE assay. Put shortly: as §1
For data set [9], the target named is T1, Glycogen synthase kinase-3 beta. Briefly: Inhibition of GSK3beta in human OVCAR8 cells up to 5 uM. The data set is classed as cell-based. Conditions: OVCAR-8. Put shortly: as §2
Target sequence in this assay (P49841 whole entry, looked up): as above
The target in data set [10] is Cyclin-dependent kinase 2 (Homo sapiens, UniProt P24941). Briefly: Inhibition of human recombinant CDK2 using ATP/Ulight-CFFKNIVTPRTPPPSQGK-amide as substrate after 30 mins by LANCE assay.
The target of data set [11] is T1, Glycogen synthase kinase-3 beta. Briefly: Inhibition of human GSK-3beta-mediated tau phosphorylation in doxycycline/synthetic tau fibril-induced HEK293 cells assessed as decrease in slow mobility of AT180 band at 1 uM after 48 hrs by Immunoblotting analysis. It counts as cell-based. The method, boiled down:
(§3)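 HEK-293 cells express full-length 4-repeat tau (T40) carrying P301L under a doxycycline-regulated promoter. Doxycycline induces expression; 48 h later cells are seeded with synthetic fibrils made from recombinant tau. They are then treated with 1 µM compound or vehicle for 48 h, with non-fibril cells as controls. Lysates are immunoblotted with AT180 (pT231/pS235), 17025 (total tau) and GAPDH as loading control.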
(In general: A western blot detects proteins with antibodies after separation by electrophoresis.)
Target sequence in this assay (P49841 whole entry, looked up): as above

For data set [12], the target named is T2, Mitogen-activated protein kinase 13 (Homo sapiens) (UniProt O15264).
T2 sequence (whole entry): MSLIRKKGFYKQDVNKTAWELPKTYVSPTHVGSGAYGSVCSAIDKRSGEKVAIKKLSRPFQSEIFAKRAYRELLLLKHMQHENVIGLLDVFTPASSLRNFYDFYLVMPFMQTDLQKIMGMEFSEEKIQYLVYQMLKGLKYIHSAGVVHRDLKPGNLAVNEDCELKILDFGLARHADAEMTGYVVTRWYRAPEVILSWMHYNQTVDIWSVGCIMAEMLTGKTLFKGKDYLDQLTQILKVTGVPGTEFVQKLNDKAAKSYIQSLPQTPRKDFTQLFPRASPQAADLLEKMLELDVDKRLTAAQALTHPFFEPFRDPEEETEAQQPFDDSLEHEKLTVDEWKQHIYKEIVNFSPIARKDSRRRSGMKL
Briefly: Inhibition of human recombinant P38delta expressed in Escherichia coli using ATP/Ulight-CFFKNIVTPRTPPPSQGK-amide as substrate at 1 uM after 15 mins by LANCE assay. The method, boiled down: as §1

The target of data set [13] is Tyrosine-protein kinase Fyn (Homo sapiens) (UniProt P06241). Briefly: Inhibition of human recombinant Fyn expressed in insect cells using ATP/biotinyl-betaAbetaAbetaAYQAEENTYDEYEN as substrate at 1 uM after 60 mins by HTRF assay. Put shortly:
as §1

Data set [14] deals with Leucine-rich repeat serine/threonine-protein kinase 2 (Homo sapiens) (UniProt Q5S007). Briefly: Inhibition of human recombinant LRRK2 expressed in insect cells using ATP/Ulight-RRRSLLE as substrate at 1 uM after 60 mins by LANCE assay. Put shortly:
as §1

The target of data set [15] is T1, Glycogen synthase kinase-3 beta. Briefly: Inhibition of human GSK-3beta-mediated tau phosphorylation in doxycycline/synthetic tau fibril-induced HEK293 cells assessed as increase in faster-migrating AT180 band at 1 uM after 48 hrs by Immunoblotting analysis. It counts as cell-based. The method, boiled down:
as §3
Target sequence in this assay (P49841 whole entry, looked up): as the sequence (P49841 whole entry, looked up) above

For data set [16], the target named is Cyclin-dependent kinase 5/CDK5 activator 1 (Homo sapiens) (UniProt Q00535+Q15078). The data set can be described thus: Inhibition of human recombinant CDK5/p35 expressed in insect cells using ATP/Ulight-CFFKNIVTPRTPPPSQGK-amide as substrate at 1 uM after 60 mins by LANCE assay. The method, boiled down:
as §1

The target of data set [17] is cAMP-dependent protein kinase catalytic subunit alpha (Homo sapiens) (UniProt P17612). Briefly: Inhibition of human PKAalpha at 1 uM. Put shortly:
as §1

The target of data set [18] is T1, Glycogen synthase kinase-3 beta. Briefly: Inhibition of human GSK-3beta-mediated tau phosphorylation in doxycycline/synthetic tau fibril-induced HEK293 cells assessed as increase in faster-mobility 17025 band at 1 uM after 48 hrs by Immunoblotting analysis. It counts as cell-based. The method, boiled down:
as §3
Target sequence in this assay (P49841 whole entry, looked up): as the sequence (P49841 whole entry, looked up) above

Data set [19] has as its target T3, Aurora kinase A (Homo sapiens) (UniProt O14965).
T3 sequence (whole entry): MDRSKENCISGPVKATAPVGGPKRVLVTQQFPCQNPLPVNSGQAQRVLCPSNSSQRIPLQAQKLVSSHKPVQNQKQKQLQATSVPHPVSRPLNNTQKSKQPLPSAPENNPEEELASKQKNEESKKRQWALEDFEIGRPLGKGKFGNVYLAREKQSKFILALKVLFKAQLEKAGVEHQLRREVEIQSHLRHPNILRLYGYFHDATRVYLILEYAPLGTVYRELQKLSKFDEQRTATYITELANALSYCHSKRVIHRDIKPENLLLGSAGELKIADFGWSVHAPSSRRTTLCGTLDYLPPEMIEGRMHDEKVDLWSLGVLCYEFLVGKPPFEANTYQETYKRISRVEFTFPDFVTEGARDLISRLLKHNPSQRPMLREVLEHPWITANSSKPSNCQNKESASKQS
Briefly: Inhibition of human recombinant Aurora A expressed in insect sf21 cells using ATP/Ulight-RRRSLLE as substrate at 1 uM after 15 mins by LANCE assay. Put shortly: as §1

Data set [20] deals with Platelet-derived growth factor receptor beta (Homo sapiens) (UniProt P09619). The data set can be described thus: Inhibition of human recombinant PDGFRbeta expressed in insect cells using ATP/Ulight-PolyGAT[EAY(1:1:1)]n as substrate at 1 uM after 30 mins by LANCE assay. Put shortly: as §1
Chain of Platelet-derived growth factor receptor beta (Homo sapiens) (P09619 whole entry): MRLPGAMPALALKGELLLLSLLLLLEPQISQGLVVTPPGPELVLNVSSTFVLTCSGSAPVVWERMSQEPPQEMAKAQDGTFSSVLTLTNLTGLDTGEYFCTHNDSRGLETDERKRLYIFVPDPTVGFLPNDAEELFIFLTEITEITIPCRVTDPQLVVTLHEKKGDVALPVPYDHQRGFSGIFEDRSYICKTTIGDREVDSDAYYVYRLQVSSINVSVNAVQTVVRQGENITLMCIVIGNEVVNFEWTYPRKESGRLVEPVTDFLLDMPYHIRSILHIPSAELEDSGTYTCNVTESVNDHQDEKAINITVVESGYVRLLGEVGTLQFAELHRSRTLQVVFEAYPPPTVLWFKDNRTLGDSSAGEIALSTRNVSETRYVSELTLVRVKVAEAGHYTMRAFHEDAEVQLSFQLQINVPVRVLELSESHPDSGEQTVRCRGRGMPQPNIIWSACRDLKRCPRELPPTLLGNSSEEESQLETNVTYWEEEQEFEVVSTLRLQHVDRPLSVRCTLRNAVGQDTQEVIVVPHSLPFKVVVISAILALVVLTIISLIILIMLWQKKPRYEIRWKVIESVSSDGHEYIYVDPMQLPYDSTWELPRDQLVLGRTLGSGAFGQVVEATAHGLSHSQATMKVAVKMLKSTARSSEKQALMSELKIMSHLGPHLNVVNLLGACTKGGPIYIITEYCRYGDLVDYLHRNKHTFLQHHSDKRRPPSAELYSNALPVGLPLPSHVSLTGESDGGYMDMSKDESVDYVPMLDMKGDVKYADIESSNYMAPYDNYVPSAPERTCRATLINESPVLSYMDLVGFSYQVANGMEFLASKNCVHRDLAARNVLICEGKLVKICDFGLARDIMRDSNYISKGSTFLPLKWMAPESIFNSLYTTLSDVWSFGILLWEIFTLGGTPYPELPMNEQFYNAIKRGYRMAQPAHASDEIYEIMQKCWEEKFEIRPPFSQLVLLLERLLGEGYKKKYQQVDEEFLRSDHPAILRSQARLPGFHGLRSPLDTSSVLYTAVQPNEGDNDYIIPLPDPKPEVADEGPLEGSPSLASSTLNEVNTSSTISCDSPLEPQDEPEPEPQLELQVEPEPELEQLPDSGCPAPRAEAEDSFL
Data set [21] concerns the target T4, Serine/threonine-protein kinase Sgk1 (Homo sapiens) (UniProt O00141).
T4 sequence (whole entry): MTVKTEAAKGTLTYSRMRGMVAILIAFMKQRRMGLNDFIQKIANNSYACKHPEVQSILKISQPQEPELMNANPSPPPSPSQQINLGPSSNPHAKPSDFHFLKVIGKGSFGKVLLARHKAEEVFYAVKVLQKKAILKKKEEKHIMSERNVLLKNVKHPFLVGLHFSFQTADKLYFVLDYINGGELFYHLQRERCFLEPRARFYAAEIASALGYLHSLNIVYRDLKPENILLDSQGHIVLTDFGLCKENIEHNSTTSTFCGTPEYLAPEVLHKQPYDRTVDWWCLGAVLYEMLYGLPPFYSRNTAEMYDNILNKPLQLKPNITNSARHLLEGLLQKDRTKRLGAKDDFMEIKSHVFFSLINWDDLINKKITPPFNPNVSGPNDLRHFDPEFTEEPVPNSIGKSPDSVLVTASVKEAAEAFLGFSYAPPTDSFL
The data set can be described thus: Inhibition of human recombinant SGK1 using ATP/Ulight-RRRSLLE as substrate at 1 uM after 30 mins by LANCE assay. Put shortly:
as §1

Data set [22] has as its target Serine/threonine-protein kinase RAF and Dual specificity mitogen-activated protein kinase kinase 1 (Raf/MEK) (Homo sapiens) (UniProt P04049+Q02750). Briefly: Inhibition of human RAF1/MEK1 at 1 uM. It counts as protein assay. Put shortly: as §1
The target in data set [23] is Vascular endothelial growth factor receptor 2 (Homo sapiens) (UniProt P35968). Briefly: Inhibition of human recombinant VGFR2 expressed in insect sf9 cells using ATP/Ulight-CAGAGAIETDKEYYTVKD as substrate at 1 uM after 60 mins by LANCE assay. The method, boiled down: as §1
Data set [24] addresses Proto-oncogene tyrosine-protein kinase receptor Ret (Homo sapiens) (UniProt P07949). Briefly: Inhibition of human recombinant RET expressed in insect cells using ATP/biotinyl-betaAbetaAbetaAAEEEEYFELVAKKK as substrate at 1 uM after 30 mins by HTRF assay. The method, boiled down: as §1
Data set [25] deals with Mitogen-activated protein kinase 3 (Homo sapiens) (UniProt P27361). Briefly: Inhibition of human recombinant ERK1 expressed in Escherichia coli using ATP/Ulight-CFFKNIVTPRTPPPSQGK-amide as substrate at 1 uM after 30 mins by LANCE assay. The method, boiled down: as §1
Chain of Mitogen-activated protein kinase 3 (Homo sapiens) (P27361 whole entry): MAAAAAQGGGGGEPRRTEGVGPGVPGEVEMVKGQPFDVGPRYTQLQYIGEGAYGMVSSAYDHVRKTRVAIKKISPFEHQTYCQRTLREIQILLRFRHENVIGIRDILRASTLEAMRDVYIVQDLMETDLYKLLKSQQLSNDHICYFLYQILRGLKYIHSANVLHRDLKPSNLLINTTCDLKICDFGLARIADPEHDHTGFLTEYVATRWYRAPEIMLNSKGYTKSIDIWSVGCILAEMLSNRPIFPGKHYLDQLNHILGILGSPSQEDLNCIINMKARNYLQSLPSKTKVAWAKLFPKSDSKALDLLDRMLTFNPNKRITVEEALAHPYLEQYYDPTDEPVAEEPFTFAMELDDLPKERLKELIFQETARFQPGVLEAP
The target in data set [26] is T1, Glycogen synthase kinase-3 beta. The data set can be described thus: Inhibition of GSK-3beta (unknown origin) using (RREGGMSRPAS(p)VDG as substrate assessed as 32P[gamma-ATP] incorporation into substrate after 15 mins by autoradiography.
Target sequence in this assay (P49841 whole entry): as the sequence (P49841 whole entry, looked up) above

Chain of Tyrosine-protein kinase Fyn (Homo sapiens) (P06241 2-537 limits assumed): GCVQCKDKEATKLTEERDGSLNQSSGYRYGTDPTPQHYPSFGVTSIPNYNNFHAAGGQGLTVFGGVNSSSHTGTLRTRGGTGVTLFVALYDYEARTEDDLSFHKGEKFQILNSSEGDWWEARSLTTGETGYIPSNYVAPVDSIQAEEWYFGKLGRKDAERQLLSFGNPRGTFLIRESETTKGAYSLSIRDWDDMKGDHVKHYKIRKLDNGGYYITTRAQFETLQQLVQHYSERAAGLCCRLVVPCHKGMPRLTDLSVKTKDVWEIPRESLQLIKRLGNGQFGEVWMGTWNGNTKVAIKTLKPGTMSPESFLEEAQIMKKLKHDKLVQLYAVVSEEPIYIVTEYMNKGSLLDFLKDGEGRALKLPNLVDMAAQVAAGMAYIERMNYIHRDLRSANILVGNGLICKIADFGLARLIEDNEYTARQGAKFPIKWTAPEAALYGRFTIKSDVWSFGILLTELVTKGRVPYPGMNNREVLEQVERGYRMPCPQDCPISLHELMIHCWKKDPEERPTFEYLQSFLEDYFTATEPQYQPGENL
Chain of Receptor-type tyrosine-protein kinase FLT3 (Homo sapiens) (P36888 whole entry): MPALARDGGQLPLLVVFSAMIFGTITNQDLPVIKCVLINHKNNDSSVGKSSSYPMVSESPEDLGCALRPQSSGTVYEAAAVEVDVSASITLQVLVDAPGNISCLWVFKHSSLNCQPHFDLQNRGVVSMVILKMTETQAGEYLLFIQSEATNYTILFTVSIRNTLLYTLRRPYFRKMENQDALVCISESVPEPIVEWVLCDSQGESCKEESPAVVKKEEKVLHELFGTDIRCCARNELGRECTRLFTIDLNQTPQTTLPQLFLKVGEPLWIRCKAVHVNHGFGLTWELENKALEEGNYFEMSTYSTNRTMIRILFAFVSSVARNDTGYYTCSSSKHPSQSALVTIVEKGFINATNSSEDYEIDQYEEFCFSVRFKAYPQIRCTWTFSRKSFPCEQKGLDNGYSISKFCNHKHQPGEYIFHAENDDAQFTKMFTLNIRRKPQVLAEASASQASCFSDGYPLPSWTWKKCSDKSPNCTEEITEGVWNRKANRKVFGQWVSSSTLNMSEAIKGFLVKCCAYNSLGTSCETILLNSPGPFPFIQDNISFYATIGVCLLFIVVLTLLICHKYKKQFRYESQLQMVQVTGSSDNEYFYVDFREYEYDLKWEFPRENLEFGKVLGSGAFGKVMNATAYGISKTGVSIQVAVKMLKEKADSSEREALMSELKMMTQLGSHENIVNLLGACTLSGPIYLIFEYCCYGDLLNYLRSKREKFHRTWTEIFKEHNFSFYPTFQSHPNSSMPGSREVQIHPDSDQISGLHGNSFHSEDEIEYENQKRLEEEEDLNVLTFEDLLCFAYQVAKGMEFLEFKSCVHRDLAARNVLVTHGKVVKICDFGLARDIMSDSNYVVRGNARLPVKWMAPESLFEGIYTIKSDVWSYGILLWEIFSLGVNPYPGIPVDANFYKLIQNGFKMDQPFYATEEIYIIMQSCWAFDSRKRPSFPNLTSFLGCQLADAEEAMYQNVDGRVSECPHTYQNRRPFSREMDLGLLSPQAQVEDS
Chain of Cyclin-dependent kinase 5/CDK5 activator 1 (Homo sapiens) (Q00535 whole entry): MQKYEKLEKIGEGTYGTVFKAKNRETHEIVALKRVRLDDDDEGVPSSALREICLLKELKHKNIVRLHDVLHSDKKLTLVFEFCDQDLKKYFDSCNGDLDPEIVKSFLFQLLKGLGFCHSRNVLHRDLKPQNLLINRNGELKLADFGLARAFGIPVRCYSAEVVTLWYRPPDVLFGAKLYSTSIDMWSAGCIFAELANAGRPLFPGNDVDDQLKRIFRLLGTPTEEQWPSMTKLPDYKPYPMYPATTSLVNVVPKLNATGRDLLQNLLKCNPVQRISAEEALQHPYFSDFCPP
Chain of Cyclin-dependent kinase 5/CDK5 activator 1 (Homo sapiens) (Q15078 99-307 partner limits assumed): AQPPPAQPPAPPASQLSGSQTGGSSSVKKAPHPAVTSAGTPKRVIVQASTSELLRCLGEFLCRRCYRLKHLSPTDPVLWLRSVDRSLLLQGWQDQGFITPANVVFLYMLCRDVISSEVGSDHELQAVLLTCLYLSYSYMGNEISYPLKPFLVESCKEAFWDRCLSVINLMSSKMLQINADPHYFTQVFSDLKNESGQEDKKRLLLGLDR
Chain of Glycogen synthase kinase-3 alpha (Homo sapiens) (P49840 2-483 limits assumed): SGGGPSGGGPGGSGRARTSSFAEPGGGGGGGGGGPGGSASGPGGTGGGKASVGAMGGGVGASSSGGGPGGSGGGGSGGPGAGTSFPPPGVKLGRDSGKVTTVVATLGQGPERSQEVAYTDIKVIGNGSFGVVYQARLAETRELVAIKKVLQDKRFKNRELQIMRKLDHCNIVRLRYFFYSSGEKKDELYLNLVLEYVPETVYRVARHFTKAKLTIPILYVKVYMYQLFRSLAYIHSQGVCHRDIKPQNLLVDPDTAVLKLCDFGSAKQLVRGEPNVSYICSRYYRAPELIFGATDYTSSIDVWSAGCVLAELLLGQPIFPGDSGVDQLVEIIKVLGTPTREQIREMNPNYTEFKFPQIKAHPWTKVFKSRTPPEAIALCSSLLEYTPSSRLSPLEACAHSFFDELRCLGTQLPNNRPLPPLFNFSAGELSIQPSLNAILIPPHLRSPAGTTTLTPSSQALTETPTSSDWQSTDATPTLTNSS

Take `Cc1nn(-c2ccc(Cl)cc2Cl)c2c1c1c(c3cccn32)C(=O)NC1=O`: the inhibition in data set [1] was 30%; in data set [2], under 10%; in data set [3] it was 98.3%; in [6] it was under 10%; in [8], under 10%; in [12], under 10%. In addition, the inhibition in data set [13] is under 10%; in data set [14] it was under 10%; in data set [16], under 10%; in data set [17] it was under 10%; in data set [19], under 10%; in data set [20], 13.7%. In addition, the inhibition in data set [21], in data set [22], in data set [23], in data set [24] and in data set [25] was under 10% in each case. The compound further had a solubility in [4] of 3.1 µM (≈ 1.19 µg/mL). In data set [5], the Ratio IC50 was over 10. Moreover, the inhibition result in data set [7] and in [9] was “inactive” throughout. The IC50 in data set [10] is 2800 nM; in data set [26], 240 nM. Besides, the inhibition entry in data set [11], in [15] and in data set [18] was “Active” in each case.

`Cc1ccccc1-n1nc(C)c2c3c(c4cccn4c21)C(=O)NC3=O`: the IC50 in data set [26] came out at 440 nM.

As for `O=C1NC(=O)c2c1c1cnn(-c3ccccc3Cl)c1n1cccc21`, the IC50 in [26] was 810 nM.

For `Cc1nn(-c2ccccc2)c2c1c1c(c3cccn32)C(=O)NC1=O`, the IC50 in data set [26] came out at 690 nM.

As to `COc1ccccc1-n1ncc2c3c(c4cccn4c21)C(=O)NC3=O`, the IC50 in [26] was 1000 nM.

`O=C1NC(=O)c2c1c1cnn(-c3ccccc3)c1n1cccc21`: in [26], the IC50 was determined as 1690 nM.

For `Cc1nn(-c2ccccc2Cl)c2c1c1c(c3cccn32)C(=O)NC1=O`, the half-inhibitory concentration (IC50) in data set [26] was determined as 940 nM.

Turning to `Cc1ccccc1-n1ncc2c3c(c4cccn4c21)C(=O)NC3=O`, the 50% inhibitory concentration (IC50) in [26] was 1210 nM.

Usually inhibition stands for the drop in the measured response relative to a control, in per cent. For orientation: solubility means the dissolved amount per volume that the medium holds. A high value points to a readily soluble substance. A word on the IC50: it is the point on the concentration scale where inhibition reaches its midpoint.
